Results reported in ChEMBL document CHEMBL4689842, “EUbOPEN Chemogenomics Library wave 1” (2021).

System: U2OS
Assay: Multiplex assay against U2OS
Type: toxicity, cell-based
Details: human
How it was run: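 Values for tubulin, mitochondrial-mass and membrane-permeability phenotypes are per cents of cells with healthy nuclei. These cells were identified by CellPathfinder machine-learning gating of live cells that had been stained at seeding with Hoechst33342, BioTracker Green Microtubule Cytoskeleton Dye, MitoTracker Red and Annexin V Alexa Fluor 680 and imaged on a CQ1 microscope at 37°C and 5% CO2 after compound addition. The gating first set Hoechst high-intensity objects apart from normal cells, then split normal cells into healthy, pyknosed or fragmented nuclei, and pyknosed cells into mitotic or apoptotic.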

[1] = 12 h, 1 µM, compound concentration 1 uM, replicate 1
[2] = 12 h, 1 µM, compound concentration 1 uM, replicate 2
[3] = 12 h, 10 µM, compound concentration 10 uM, replicate 1
[4] = 12 h, 10 µM, compound concentration 10 uM, replicate 2
[5] = 24 h, 1 µM, compound concentration 1 uM, replicate 1
[6] = 24 h, 1 µM, compound concentration 1 uM, replicate 2
[7] = 24 h, 10 µM, compound concentration 10 uM, replicate 1
[8] = 24 h, 10 µM, compound concentration 10 uM, replicate 2
[9] = 48 h, 1 µM, compound concentration 1 uM, replicate 1
[10] = 48 h, 1 µM, compound concentration 1 uM, replicate 2
[11] = 48 h, 10 µM, compound concentration 10 uM, replicate 1
[12] = 48 h, 10 µM, compound concentration 10 uM, replicate 2

Compound: O=C(Nc1ccc(-c2ccnc(Nc3ccc(N4CCOCC4)cc3)n2)cc1)[C@@H]1CCCN1
- Population Apoptotic (%) [1]: 45%
- Population Fragmented Nuclei (%) [1]: 11%
- Population Healthy Nuclei (%) [1]: 76%
- Population Hoechst High Intensity Objects (%) [1]: 3%
- Population Membrane Permeable-Phenotype (%) [1]: 6%
- Population Mitochondria Different-Phenotype (%) [1]: 10%
- Population Mitotic Cells (%) [1]: 55%
- Population Normal (%) [1]: 96%
- Population Pyknosed Nuclei (%) [1]: 11%
- Population Tubulin-Different-Phenotype (%) [1]: 16%
- Total Cell Count [1]: 100
- Population Apoptotic (%) [2]: 33%
- Population Fragmented Nuclei (%) [2]: 13%
- Population Hoechst High Intensity Objects (%) [2]: 7%
- Population Membrane Permeable-Phenotype (%) [2]: 4%
- Population Mitotic Cells (%) [2]: 66%
- Population Normal (%) [2]: 92%
- Population Pyknosed Nuclei (%) [2]: 10%
- Population Tubulin-Different-Phenotype (%) [2]: 10%
- Total Cell Count [2]: 65
- Population Apoptotic (%) [3]: 62%
- Population Fragmented Nuclei (%) [3]: 13%
- Population Healthy Nuclei (%) [3]: 66%
- Population Hoechst High Intensity Objects (%) [3]: 7%
- Population Membrane Permeable-Phenotype (%) [3]: 12%
- Population Mitochondria Different-Phenotype (%) [3]: 74%
- Population Mitotic Cells (%) [3]: 37%
- Population Normal (%) [3]: 92%
- Population Pyknosed Nuclei (%) [3]: 20%
- Population Tubulin-Different-Phenotype (%) [3]: 97%
- Total Cell Count [3]: 176
- Population Apoptotic (%) [4]: 77%
- Population Fragmented Nuclei (%) [4]: 7%
- Population Healthy Nuclei (%) [4]: 77%
- Population Hoechst High Intensity Objects (%) [4]: 5%
- Population Membrane Permeable-Phenotype (%) [4]: 8%
- Population Mitochondria Different-Phenotype (%) [4]: 28%
- Population Mitotic Cells (%) [4]: 22%
- Population Normal (%) [4]: 94%
- Population Pyknosed Nuclei (%) [4]: 14%
- Population Tubulin-Different-Phenotype (%) [4]: 44%
- Total Cell Count [4]: 65
- Population Apoptotic (%) [5]: 41%
- Population Fragmented Nuclei (%) [5]: 8%
- Population Healthy Nuclei (%) [5]: 76%
- Population Hoechst High Intensity Objects (%) [5]: 3%
- Population Membrane Permeable-Phenotype (%) [5]: 7%
- Population Mitochondria Different-Phenotype (%) [5]: 9%
- Population Mitotic Cells (%) [5]: 58%
- Population Normal (%) [5]: 96%
- Population Pyknosed Nuclei (%) [5]: 15%
- Population Tubulin-Different-Phenotype (%) [5]: 10%
- Total Cell Count [5]: 90
- Population Apoptotic (%) [6]: 60%
- Population Fragmented Nuclei (%) [6]: 7%
- Population Healthy Nuclei (%) [6]: 85%
- Population Hoechst High Intensity Objects (%) [6]: 6%
- Population Membrane Permeable-Phenotype (%) [6]: 3%
- Population Mitochondria Different-Phenotype (%) [6]: 19%
- Population Mitotic Cells (%) [6]: 40%
- Population Normal (%) [6]: 93%
- Population Pyknosed Nuclei (%) [6]: 7%
- Total Cell Count [6]: 63
- Population Apoptotic (%) [7]: 60%
- Population Fragmented Nuclei (%) [7]: 12%
- Population Healthy Nuclei (%) [7]: 65%
- Population Hoechst High Intensity Objects (%) [7]: 7%
- Population Membrane Permeable-Phenotype (%) [7]: 17%
- Population Mitochondria Different-Phenotype (%) [7]: 80%
- Population Mitotic Cells (%) [7]: 39%
- Population Normal (%) [7]: 92%
- Population Pyknosed Nuclei (%) [7]: 21%
- Population Tubulin-Different-Phenotype (%) [7]: 97%
- Total Cell Count [7]: 198
- Population Apoptotic (%) [8]: 58%
- Population Fragmented Nuclei (%) [8]: 18%
- Population Healthy Nuclei (%) [8]: 64%
- Population Hoechst High Intensity Objects (%) [8]: 1%
- Population Membrane Permeable-Phenotype (%) [8]: 13%
- Population Mitochondria Different-Phenotype (%) [8]: 17%
- Population Mitotic Cells (%) [8]: 41%
- Population Normal (%) [8]: 98%
- Population Pyknosed Nuclei (%) [8]: 17%
- Population Tubulin-Different-Phenotype (%) [8]: 22%
- Total Cell Count [8]: 72
- Population Apoptotic (%) [9]: 36%
- Population Fragmented Nuclei (%) [9]: 5%
- Population Hoechst High Intensity Objects (%) [9]: 1%
- Population Membrane Permeable-Phenotype (%) [9]: 4%
- Population Mitochondria Different-Phenotype (%) [9]: 8%
- Population Mitotic Cells (%) [9]: 63%
- Population Normal (%) [9]: 98%
- Population Pyknosed Nuclei (%) [9]: 13%
- Population Tubulin-Different-Phenotype (%) [9]: 13%
- Total Cell Count [9]: 94
- Population Apoptotic (%) [10]: 0%
- Population Fragmented Nuclei (%) [10]: 10%
- Population Healthy Nuclei (%) [10]: 80%
- Population Hoechst High Intensity Objects (%) [10]: 5%
- Population Membrane Permeable-Phenotype (%) [10]: 5%
- Population Mitochondria Different-Phenotype (%) [10]: 12%
- Population Mitotic Cells (%) [10]: 100%
- Population Normal (%) [10]: 94%
- Population Pyknosed Nuclei (%) [10]: 9%
- Population Tubulin-Different-Phenotype (%) [10]: 16%
- Total Cell Count [10]: 61
- Population Apoptotic (%) [11]: 67%
- Population Fragmented Nuclei (%) [11]: 24%
- Population Healthy Nuclei (%) [11]: 48%
- Population Hoechst High Intensity Objects (%) [11]: 6%
- Population Membrane Permeable-Phenotype (%) [11]: 18%
- Population Mitochondria Different-Phenotype (%) [11]: 53%
- Population Mitotic Cells (%) [11]: 32%
- Population Normal (%) [11]: 93%
- Population Pyknosed Nuclei (%) [11]: 26%
- Population Tubulin-Different-Phenotype (%) [11]: 86%
- Total Cell Count [11]: 289
- Population Apoptotic (%) [12]: 60%
- Population Fragmented Nuclei (%) [12]: 9%
- Population Healthy Nuclei (%) [12]: 70%
- Population Hoechst High Intensity Objects (%) [12]: 8%
- Population Membrane Permeable-Phenotype (%) [12]: 28%
- Population Mitochondria Different-Phenotype (%) [12]: 32%
- Population Mitotic Cells (%) [12]: 40%
- Population Normal (%) [12]: 91%
- Population Pyknosed Nuclei (%) [12]: 20%
- Population Tubulin-Different-Phenotype (%) [12]: 23%
- Total Cell Count [12]: 125

Compound: CCc1cccc(CC)c1NC(=O)c1nn(C)c2c1CCc1cnc(Nc3ccc(N4CCN(C)CC4)cc3OC)nc1-2
- Population Apoptotic (%) [1]: 70%
- Population Fragmented Nuclei (%) [1]: 38%
- Population Healthy Nuclei (%) [1]: 7%
- Population Hoechst High Intensity Objects (%) [1]: 8%
- Population Membrane Permeable-Phenotype (%) [1]: 100%
- Population Mitochondria Different-Phenotype (%) [1]: 75%
- Population Mitotic Cells (%) [1]: 29%
- Population Normal (%) [1]: 91%
- Population Pyknosed Nuclei (%) [1]: 53%
- Population Tubulin-Different-Phenotype (%) [1]: 100%
- Total Cell Count [1]: 159
- Population Apoptotic (%) [2]: 68%
- Population Fragmented Nuclei (%) [2]: 18%
- Population Healthy Nuclei (%) [2]: 12%
- Population Hoechst High Intensity Objects (%) [2]: 14%
- Population Membrane Permeable-Phenotype (%) [2]: 77%
- Population Mitochondria Different-Phenotype (%) [2]: 100%
- Population Mitotic Cells (%) [2]: 31%
- Population Normal (%) [2]: 85%
- Population Pyknosed Nuclei (%) [2]: 68%
- Total Cell Count [2]: 87
- Population Apoptotic (%) [3]: 26%
- Population Fragmented Nuclei (%) [3]: 5%
- Population Healthy Nuclei (%) [3]: 80%
- Population Hoechst High Intensity Objects (%) [3]: 2%
- Population Membrane Permeable-Phenotype (%) [3]: 35%
- Population Mitochondria Different-Phenotype (%) [3]: 54%
- Population Mitotic Cells (%) [3]: 73%
- Population Normal (%) [3]: 97%
- Population Pyknosed Nuclei (%) [3]: 14%
- Population Tubulin-Different-Phenotype (%) [3]: 95%
- Total Cell Count [3]: 143
- Population Apoptotic (%) [4]: 50%
- Population Fragmented Nuclei (%) [4]: 8%
- Population Healthy Nuclei (%) [4]: 83%
- Population Hoechst High Intensity Objects (%) [4]: 18%
- Population Membrane Permeable-Phenotype (%) [4]: 22%
- Population Mitochondria Different-Phenotype (%) [4]: 69%
- Population Mitotic Cells (%) [4]: 50%
- Population Normal (%) [4]: 81%
- Population Pyknosed Nuclei (%) [4]: 8%
- Population Tubulin-Different-Phenotype (%) [4]: 93%
- Total Cell Count [4]: 127
- Population Apoptotic (%) [5]: 94%
- Population Fragmented Nuclei (%) [5]: 30%
- Population Healthy Nuclei (%) [5]: 9%
- Population Hoechst High Intensity Objects (%) [5]: 20%
- Population Membrane Permeable-Phenotype (%) [5]: 100%
- Population Mitochondria Different-Phenotype (%) [5]: 100%
- Population Mitotic Cells (%) [5]: 5%
- Population Normal (%) [5]: 80%
- Population Pyknosed Nuclei (%) [5]: 59%
- Population Tubulin-Different-Phenotype (%) [5]: 100%
- Total Cell Count [5]: 169
- Population Apoptotic (%) [6]: 92%
- Population Fragmented Nuclei (%) [6]: 18%
- Population Healthy Nuclei (%) [6]: 17%
- Population Mitotic Cells (%) [6]: 7%
- Population Pyknosed Nuclei (%) [6]: 64%
- Total Cell Count [6]: 84
- Population Apoptotic (%) [7]: 53%
- Population Fragmented Nuclei (%) [7]: 10%
- Population Healthy Nuclei (%) [7]: 71%
- Population Hoechst High Intensity Objects (%) [7]: 1%
- Population Membrane Permeable-Phenotype (%) [7]: 22%
- Population Mitochondria Different-Phenotype (%) [7]: 73%
- Population Mitotic Cells (%) [7]: 46%
- Population Normal (%) [7]: 98%
- Population Pyknosed Nuclei (%) [7]: 18%
- Population Tubulin-Different-Phenotype (%) [7]: 92%
- Total Cell Count [7]: 196
- Population Apoptotic (%) [8]: 41%
- Population Fragmented Nuclei (%) [8]: 14%
- Population Healthy Nuclei (%) [8]: 69%
- Population Hoechst High Intensity Objects (%) [8]: 10%
- Population Membrane Permeable-Phenotype (%) [8]: 21%
- Population Mitochondria Different-Phenotype (%) [8]: 75%
- Population Mitotic Cells (%) [8]: 58%
- Population Normal (%) [8]: 89%
- Population Pyknosed Nuclei (%) [8]: 16%
- Population Tubulin-Different-Phenotype (%) [8]: 94%
- Total Cell Count [8]: 163
